From ChEMBL document CHEMBL2401724, “Synthesis and structure--activity relationships of N²-alkylated quaternary β-carbolines as novel antitumor agents” (Eur J Med Chem, 2013)

What was measured:
BGC-823 = assay: Cytotoxicity against human BGC823 cells by MTT assay; type: functional, cell-based
Outline: (§1)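 Cell lines were cultured in 96-well microtitre plates at 37 °C in humidified 5% CO₂. Compounds were dissolved in DMSO, at ≤2% (v/v) final in the growth medium. Viability was read by MTT staining, expressed relative to untreated cells.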

A-375 = assay: Cytotoxicity against human A375 cells by MTT assay; type: functional, cell-based; outline: as §1
[1] = Cytotoxicity against mouse LLC cells by MTT assay; type: functional, cell-based; conditions: Lewis lung carcinoma; outline: as §1
MCF7 = assay: Cytotoxicity against human MCF7 cells by MTT assay; type: functional, cell-based; outline: as §1
[2] = Acute toxicity in ip dosed C57BL/6 mouse after 14 days; type: organism-based; conditions: in vivo
Outline: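 C57BL/6 mice (9–12 weeks, 18–22 g), single i.p. dose; watched continuously for 2 h, intermittently over 24 h, then occasionally to day 14 for behaviour, deaths and delayed effects. Survivors killed at day 14; heart, liver, kidneys inspected macroscopically, early deaths also examined. LD50 derived graphically.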

SK-OV-3 = assay: Cytotoxicity against human SKOV3 cells by MTT assay; type: functional, cell-based; outline: as §1
[3] = Cytotoxicity against human ECA109 cells by MTT assay; type: functional, cell-based; conditions: ECa-109; outline: as §1
[4] = Antitumor activity against mouse Sarcoma 180 cells allografted in mouse assessed as tumor growth inhibition at 2.5 mg/kg, ip qd administered for 7 days measured after 21 days relative to control; type: functional; conditions: Sarcoma-180, ip, route intraperitoneal, read-out: TGI
Outline: (§2)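 Tumour cells (S180 sarcoma or Lewis lung) were first grown in mice for 7 days, then harvested. Viable cells (2 × 10⁶/mouse) were injected s.c. into the armpit. Groups of 10 female mice received the compound i.p. once daily for 7 consecutive days, starting 24 h after inoculation. Cyclophosphamide 30 mg/kg served as positive control and vehicle as negative control. Body weights were taken every 3 days. Mice were killed on day 21 post-inoculation, and tumours were excised and weighed to calculate the inhibition rate versus control.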

CWR22R = assay: Cytotoxicity against human 22Rv1 cells by MTT assay; type: functional, cell-based; outline: as §1
769-P = assay: Cytotoxicity against human 769-P cells by MTT assay; type: functional, cell-based; outline: as §1
HepG2 = assay: Cytotoxicity against human HepG2 cells by MTT assay; type: functional, cell-based; outline: as §1
HT-29 = assay: Cytotoxicity against human HT-29 cells by MTT assay; type: functional, cell-based; outline: as §1
[5] = tested on: Lewis lung carcinoma cell line; assay: Antitumor activity against mouse LLC cells allografted in mouse assessed as tumor growth inhibition at 4 mg/kg, ip qd administered for 7 days measured after 21 days relative to control; type: functional; conditions: route intraperitoneal, read-out: TGI; outline: as §2
LoVo = assay: Cytotoxicity against human LoVo cells; type: functional, cell-based
[6] = Antitumor activity against mouse Sarcoma 180 cells allografted in mouse assessed as tumor growth inhibition at 4 mg/kg, ip qd administered for 7 days measured after 21 days relative to control; type: functional; conditions: Sarcoma-180, ip, route intraperitoneal, read-out: TGI; outline: as §2
[7] = Antitumor activity against mouse Sarcoma 180 cells allografted in mouse assessed as tumor growth inhibition at 1.75 mg/kg, ip qd administered for 7 days measured after 21 days relative to control; type: functional; conditions: Sarcoma-180, ip, route intraperitoneal, read-out: TGI; outline: as §2
[8] = tested on: Lewis lung carcinoma cell line; assay: Antitumor activity against mouse LLC cells allografted in mouse assessed as tumor growth inhibition at 1.75 mg/kg, ip qd administered for 7 days measured after 21 days relative to control; type: functional; conditions: route intraperitoneal, read-out: TGI; outline: as §2

SMILES	IC50 (BGC-823) [µM]	IC50 (A-375) [µM]	IC50 [1] [µM]	IC50 (MCF7) [µM]	LD50 at 336 h [2] [mg/kg]	IC50 (SK-OV-3) [µM]	IC50 [3] [µM]	inhibition in vivo at 2.5 mg/kg [4] [%]	IC50 (CWR22R) [µM]	IC50 (769-P) [µM]	IC50 (HepG2) [µM]	IC50 (HT-29) [µM]	inhibition in vivo at 4 mg/kg [5] [%]	IC50 (LoVo) [µM]	inhibition in vivo at 4 mg/kg [6] [%]	inhibition in vivo at 1.75 mg/kg [7] [%]	inhibition in vivo at 1.75 mg/kg [8] [%]
Fc1ccc(C[n+]2ccc3c4ccccc4n(CCCc4ccccc4)c3c2)cc1.[Cl-]	8.1	10.4	8.1	9.7	12.5	12.2	5.3	51.5	4.3	14.3	10.4	9.1					
c1ccc(Cn2c3ccccc3c3cc[n+](Cc4ccccc4)cc32)cc1	38.7	7.8	< 2	18.7		16.9	32.7		5.7	8.7	34.6	42.5	48.5	20	45.9		
[Br-].c1ccc(CCCn2c3ccccc3c3cc[n+](Cc4ccccc4)cc32)cc1	8.5	8.7	3.9	14.4	8.9	4.4	11.7		3.2	4.9	7.9	7.6				62.1	59.2
